pIC50: −log10 of the molar value.
How the values were obtained:
Mus musculus [1] = assay: Antinociceptive activity in chronic constriction injury neutropathic pain CD-1 mouse model at 3 umol/kg, po after 3 hrs post dose relative to control; type: functional
[2] = biological target: T1, Adenosine receptor A1 (Mus musculus) (UniProt Q60612); assay: Displacement of [125I]I-AB-MECA from mouse A1 adenosine receptor expressed in HEK293 cells at 10 uM after 60 mins by liquid scintillation counting
T1 sequence (whole entry): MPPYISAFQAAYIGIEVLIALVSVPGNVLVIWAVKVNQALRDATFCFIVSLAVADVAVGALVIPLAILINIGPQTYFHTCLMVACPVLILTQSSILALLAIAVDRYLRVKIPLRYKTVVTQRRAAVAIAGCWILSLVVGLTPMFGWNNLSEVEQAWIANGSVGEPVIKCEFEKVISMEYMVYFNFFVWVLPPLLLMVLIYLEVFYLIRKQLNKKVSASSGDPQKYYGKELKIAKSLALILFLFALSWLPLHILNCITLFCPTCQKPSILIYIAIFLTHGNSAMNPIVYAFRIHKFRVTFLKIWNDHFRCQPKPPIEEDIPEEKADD

[3] = biological target: Voltage-gated inwardly rectifying potassium channel KCNH2 (Homo sapiens, UniProt Q12809); assay: Inhibition of human ERG by PDSP screening
Chain of Voltage-gated inwardly rectifying potassium channel KCNH2 (Q12809 whole entry): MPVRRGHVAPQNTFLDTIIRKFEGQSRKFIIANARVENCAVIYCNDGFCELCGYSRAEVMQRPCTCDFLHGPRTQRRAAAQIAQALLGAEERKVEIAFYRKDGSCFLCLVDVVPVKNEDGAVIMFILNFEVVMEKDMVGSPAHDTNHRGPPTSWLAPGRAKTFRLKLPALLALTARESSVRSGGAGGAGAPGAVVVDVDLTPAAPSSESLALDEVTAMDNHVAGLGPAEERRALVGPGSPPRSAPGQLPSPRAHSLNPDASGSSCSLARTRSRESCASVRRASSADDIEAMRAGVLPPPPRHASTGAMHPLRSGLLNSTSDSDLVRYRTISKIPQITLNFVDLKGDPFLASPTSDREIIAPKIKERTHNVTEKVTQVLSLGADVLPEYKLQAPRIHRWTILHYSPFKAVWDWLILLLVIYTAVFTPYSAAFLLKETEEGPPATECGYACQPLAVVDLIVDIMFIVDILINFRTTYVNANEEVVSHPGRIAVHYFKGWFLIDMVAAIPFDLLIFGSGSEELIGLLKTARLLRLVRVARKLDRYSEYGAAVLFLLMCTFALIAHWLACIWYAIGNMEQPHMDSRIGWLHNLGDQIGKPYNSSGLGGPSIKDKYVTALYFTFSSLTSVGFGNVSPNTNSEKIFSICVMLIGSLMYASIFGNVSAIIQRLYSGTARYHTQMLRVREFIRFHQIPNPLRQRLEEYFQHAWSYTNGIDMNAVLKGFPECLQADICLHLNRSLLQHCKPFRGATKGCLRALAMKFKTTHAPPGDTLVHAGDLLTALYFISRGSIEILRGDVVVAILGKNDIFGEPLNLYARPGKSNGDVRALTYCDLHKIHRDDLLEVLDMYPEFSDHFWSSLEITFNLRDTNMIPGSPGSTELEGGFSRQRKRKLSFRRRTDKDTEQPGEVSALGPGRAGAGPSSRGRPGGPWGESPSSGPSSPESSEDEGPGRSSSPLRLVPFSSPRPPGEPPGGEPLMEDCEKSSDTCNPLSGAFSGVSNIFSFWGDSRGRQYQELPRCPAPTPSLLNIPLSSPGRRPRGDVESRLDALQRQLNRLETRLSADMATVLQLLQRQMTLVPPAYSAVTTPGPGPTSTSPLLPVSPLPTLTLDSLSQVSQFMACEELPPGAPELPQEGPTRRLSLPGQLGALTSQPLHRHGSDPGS

Mus musculus [4] = assay: Antinociceptive activity in chronic constriction injury neutropathic pain CD-1 mouse model assessed as time for peak protection at 3 umol/kg, po; type: functional
Procedure, shortened: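 Male CD-1 mice (25−30 g), chronic constriction injury of left sciatic nerve (Bennett model) under isoflurane. Dosed by gavage (3 μmol/kg, 0.2 mL) at peak mechano-allodynia on day 7; vehicle 10% DMSO in 0.5% methylcellulose. Paw withdrawal threshold (g) measured on the ipsilateral hind paw from 30 min to 5 h post dose. Expressed as % reversal, mean ± SEM over n animals.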

CHO = assay: Selectivity ratio of Ki for mouse A3 adenosine receptor expressed in HEK293 cells to Ki for human recombinant A3 adenosine receptor expressed in CHO cells; type: cell-based
[5] = biological target: T2, Adenosine receptor A1 (Homo sapiens) (UniProt P30542); assay: Displacement of [3H]R-PIA from human recombinant A1 adenosine receptor expressed in CHO cells at 10 uM after 60 mins by liquid scintillation counting; type: cell-based
T2 sequence (whole entry): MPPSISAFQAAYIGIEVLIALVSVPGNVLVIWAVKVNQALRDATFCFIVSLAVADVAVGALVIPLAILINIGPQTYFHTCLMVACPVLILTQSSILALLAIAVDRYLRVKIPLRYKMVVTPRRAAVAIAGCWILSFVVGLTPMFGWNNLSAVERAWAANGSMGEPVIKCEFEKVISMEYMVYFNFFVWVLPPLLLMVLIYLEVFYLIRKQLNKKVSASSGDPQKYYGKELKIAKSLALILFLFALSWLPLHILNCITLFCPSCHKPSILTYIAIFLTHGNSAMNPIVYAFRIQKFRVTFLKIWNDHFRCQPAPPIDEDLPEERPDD

Mus musculus [6] = assay: Antinociceptive activity in chronic constriction injury neutropathic pain CD-1 mouse model assessed as maximum protection on ipsilateral hind paw at 3 umol/kg, po after 30 mins to 5 hrs post dose relative to control; type: functional; conditions: CD-1, po
[7] = biological target: Adenosine receptor A2a (Homo sapiens) (UniProt P29274); assay: Displacement of [3H]CGS21680 from human recombinant A2A adenosine receptor expressed in HEK293 cells at 10 uM after 60 mins by liquid scintillation counting; type: cell-based
Chain of Adenosine receptor A2a (Homo sapiens) (P29274 whole entry): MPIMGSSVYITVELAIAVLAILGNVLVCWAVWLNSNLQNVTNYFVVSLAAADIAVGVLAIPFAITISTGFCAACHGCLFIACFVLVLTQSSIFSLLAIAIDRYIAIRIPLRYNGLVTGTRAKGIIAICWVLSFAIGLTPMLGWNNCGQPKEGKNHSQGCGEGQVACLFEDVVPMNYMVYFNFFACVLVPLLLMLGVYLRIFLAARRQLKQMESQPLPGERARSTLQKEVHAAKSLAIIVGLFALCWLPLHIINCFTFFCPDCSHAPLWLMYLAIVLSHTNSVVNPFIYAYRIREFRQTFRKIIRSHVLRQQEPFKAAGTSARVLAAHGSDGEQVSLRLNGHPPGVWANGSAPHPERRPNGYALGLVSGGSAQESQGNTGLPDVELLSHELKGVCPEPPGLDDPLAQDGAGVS

[8] = biological target: Adenosine receptor A2a (Mus musculus) (UniProt Q60613); assay: Displacement of [3H]CGS21680 from mouse A2A adenosine receptor expressed in HEK293 cells at 10 uM after 60 mins by liquid scintillation counting; type: cell-based
Chain of Adenosine receptor A2a (Mus musculus) (Q60613 whole entry): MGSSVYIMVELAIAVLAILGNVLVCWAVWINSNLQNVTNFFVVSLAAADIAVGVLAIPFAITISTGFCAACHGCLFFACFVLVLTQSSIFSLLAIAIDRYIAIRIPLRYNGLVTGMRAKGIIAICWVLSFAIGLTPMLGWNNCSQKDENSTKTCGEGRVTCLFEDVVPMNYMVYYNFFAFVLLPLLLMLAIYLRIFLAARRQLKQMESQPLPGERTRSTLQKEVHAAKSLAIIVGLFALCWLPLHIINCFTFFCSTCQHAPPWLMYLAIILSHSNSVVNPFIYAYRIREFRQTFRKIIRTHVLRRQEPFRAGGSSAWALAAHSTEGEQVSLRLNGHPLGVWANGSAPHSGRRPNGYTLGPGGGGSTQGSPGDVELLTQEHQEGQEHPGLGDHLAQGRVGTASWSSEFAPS

Cytochrome P450 2C9 = Cytochrome P450 2C9 (Homo sapiens, UniProt P11712); assay: Inhibition of CYP2C9 in human microsomes preincubated for 5 mins before substrate addition measured after 10 mins by LC/MS/MS analysis; type: ADME
Chain of Cytochrome P450 2C9 (P11712 whole entry): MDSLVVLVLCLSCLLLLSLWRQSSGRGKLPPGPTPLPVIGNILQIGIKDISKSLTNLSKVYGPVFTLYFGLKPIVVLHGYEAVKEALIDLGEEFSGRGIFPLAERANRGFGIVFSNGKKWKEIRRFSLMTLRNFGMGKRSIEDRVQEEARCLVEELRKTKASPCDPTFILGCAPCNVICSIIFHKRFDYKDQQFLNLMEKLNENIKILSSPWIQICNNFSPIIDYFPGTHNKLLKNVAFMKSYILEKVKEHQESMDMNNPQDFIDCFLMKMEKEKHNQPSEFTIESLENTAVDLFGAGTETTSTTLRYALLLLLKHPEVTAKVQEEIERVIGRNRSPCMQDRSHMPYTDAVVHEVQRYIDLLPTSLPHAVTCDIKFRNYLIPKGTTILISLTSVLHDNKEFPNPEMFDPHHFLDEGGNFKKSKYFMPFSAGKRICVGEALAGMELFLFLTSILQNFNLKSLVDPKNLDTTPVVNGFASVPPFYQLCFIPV

Liver microsome = assay: Intrinsic clearance in human liver microsomes assessed per mg protein at 100 uM by LC-MS/MS analysis; type: ADME
[9] = biological target: T3, Adenosine receptor A3 (Mus musculus) (UniProt Q61618); assay: Agonist activity at mouse A3 adenosine receptor expressed in HEK293 cells assessed as inhibition of forskolin-stimulated cAMP production after 15 mins relative to control; type: functional, cell-based
T3 sequence (whole entry): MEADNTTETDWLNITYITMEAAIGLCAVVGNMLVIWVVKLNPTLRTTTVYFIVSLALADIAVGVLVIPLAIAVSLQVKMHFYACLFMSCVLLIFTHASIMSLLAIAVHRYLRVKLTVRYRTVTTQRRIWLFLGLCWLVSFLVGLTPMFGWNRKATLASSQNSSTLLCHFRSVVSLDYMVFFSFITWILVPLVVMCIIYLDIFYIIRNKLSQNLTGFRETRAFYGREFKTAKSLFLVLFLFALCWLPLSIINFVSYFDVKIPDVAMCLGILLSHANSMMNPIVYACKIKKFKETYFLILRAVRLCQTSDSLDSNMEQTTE
Procedure, shortened: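 2 × 10^5 cells/tube, coincubated with forskolin 10 μM plus ligand for 15 min at 37 °C with shaking. Stopped with HCl. cAMP in supernatant measured by competitive binding.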

Cytochrome P450 2C19 = Cytochrome P450 2C19 (Homo sapiens, UniProt P33261); assay: Inhibition of CYP2C19 in human microsomes preincubated for 5 mins before substrate addition measured after 10 mins by LC/MS/MS analysis; type: ADME
Chain of Cytochrome P450 2C19 (P33261 whole entry): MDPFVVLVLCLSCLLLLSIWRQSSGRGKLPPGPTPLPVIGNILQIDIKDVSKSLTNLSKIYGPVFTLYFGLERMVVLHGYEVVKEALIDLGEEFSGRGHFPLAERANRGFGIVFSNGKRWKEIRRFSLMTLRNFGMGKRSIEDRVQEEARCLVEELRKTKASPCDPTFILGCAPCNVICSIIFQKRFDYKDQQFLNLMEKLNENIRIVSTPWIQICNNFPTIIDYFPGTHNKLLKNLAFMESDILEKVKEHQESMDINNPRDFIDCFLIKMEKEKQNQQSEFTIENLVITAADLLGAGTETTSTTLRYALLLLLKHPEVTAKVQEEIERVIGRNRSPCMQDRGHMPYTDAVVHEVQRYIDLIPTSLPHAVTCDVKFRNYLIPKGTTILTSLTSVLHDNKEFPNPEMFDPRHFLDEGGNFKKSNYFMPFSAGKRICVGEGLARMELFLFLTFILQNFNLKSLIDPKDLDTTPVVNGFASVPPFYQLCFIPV

Cytochrome P450 2D6 = Cytochrome P450 2D6 (Homo sapiens, UniProt P10635); assay: Inhibition of CYP2D6 in human microsomes preincubated for 5 mins before substrate addition measured after 10 mins by LC/MS/MS analysis; type: ADME
Cytochrome P450 1A2 = biological target: T4, Cytochrome P450 1A2 (Homo sapiens, UniProt P05177); assay: Inhibition of CYP1A2 in human microsomes preincubated for 5 mins before substrate addition measured after 10 mins by LC/MS/MS analysis; type: ADME
T4 sequence (P05177 whole entry): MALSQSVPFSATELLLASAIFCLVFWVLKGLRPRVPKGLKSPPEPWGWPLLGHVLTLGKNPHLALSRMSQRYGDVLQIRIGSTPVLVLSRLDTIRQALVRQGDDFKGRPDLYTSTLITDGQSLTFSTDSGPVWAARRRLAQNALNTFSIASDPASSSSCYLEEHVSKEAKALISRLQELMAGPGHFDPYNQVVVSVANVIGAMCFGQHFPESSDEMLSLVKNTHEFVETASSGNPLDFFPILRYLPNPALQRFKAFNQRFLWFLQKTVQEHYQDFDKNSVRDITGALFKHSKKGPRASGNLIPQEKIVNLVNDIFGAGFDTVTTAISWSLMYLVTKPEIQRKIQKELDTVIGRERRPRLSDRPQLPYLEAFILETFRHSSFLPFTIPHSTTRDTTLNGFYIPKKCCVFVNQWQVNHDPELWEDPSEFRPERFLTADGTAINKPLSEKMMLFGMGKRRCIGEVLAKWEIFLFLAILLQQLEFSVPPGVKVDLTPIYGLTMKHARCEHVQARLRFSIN

[10] = Permeability across apical to basolateral side of human Caco2 cells expressing P-gp; type: ADME, cell-based; conditions: caco-2
Cytochrome P450 3A4 = Cytochrome P450 3A4 (Homo sapiens, UniProt P08684); assay: Inhibition of CYP3A4 in human microsomes preincubated for 5 mins before substrate addition measured after 10 mins by LC/MS/MS analysis; type: ADME
Chain of Cytochrome P450 3A4 (P08684 whole entry): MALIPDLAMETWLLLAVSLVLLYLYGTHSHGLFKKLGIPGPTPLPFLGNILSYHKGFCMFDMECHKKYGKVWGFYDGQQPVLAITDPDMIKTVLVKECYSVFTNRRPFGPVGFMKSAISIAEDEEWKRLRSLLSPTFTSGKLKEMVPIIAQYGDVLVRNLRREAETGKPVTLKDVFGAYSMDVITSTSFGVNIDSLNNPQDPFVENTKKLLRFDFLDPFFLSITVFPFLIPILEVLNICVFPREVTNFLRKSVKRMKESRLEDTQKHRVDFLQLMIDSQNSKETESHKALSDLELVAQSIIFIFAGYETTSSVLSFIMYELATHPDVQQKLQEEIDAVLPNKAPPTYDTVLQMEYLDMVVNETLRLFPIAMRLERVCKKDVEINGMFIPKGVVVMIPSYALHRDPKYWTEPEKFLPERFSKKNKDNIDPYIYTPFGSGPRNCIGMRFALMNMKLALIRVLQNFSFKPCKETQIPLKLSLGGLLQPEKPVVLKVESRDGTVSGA

hERG (KCNH2) = hERG (KCNH2) (Homo sapiens, UniProt Q12809); assay: Inhibition of human ERG at 10 uM by PDSP screening
Chain of hERG (KCNH2) (Q12809 whole entry): as the sequence (Q12809 whole entry) above

Row | SMILES | Activity (Mus musculus [1]) [%] | Time (Mus musculus [4]) [h] | inhibition [5] [%] | Emax at 3 µmol/kg (Mus musculus [6]) [%] | inhibition [7] [%] | further results
1 | CNC(=O)[C@@]12C[C@@H]1[C@@H](n1cnc3c(NCc4cccc(Cl)c4)nc(C#Cc4ccc(F)c(F)c4)nc31)[C@H](O)[C@@H]2O | 23.7 | 1 | – | – | – | inhibition [2]: 16%; pIC50 [3]: 4.91
2 | CNC(=O)[C@@]12C[C@@H]1[C@@H](n1cnc3c(NC)nc(C#Cc4ccc(F)cc4)nc31)[C@H](O)[C@@H]2O | 10.4 | 1 | 27 | 72 | – | Ratio Ki (CHO): > 30
3 | CNC(=O)[C@@]12C[C@@H]1[C@@H](n1cnc3c(NC)nc(C#Cc4ccc(-c5ccccc5)cc4)nc31)[C@H](O)[C@@H]2O | 14.3 | 1 | 18 | 57.7 | 21 | –
4 | CNC(=O)[C@@]12C[C@@H]1[C@@H](n1cnc3c(NC)nc(C#Cc4ccccc4Cl)nc31)[C@H](O)[C@@H]2O | 10.6 | 0.5 | 22 | 27.5 | – | Ratio Ki (CHO): > 30
5 | CNC(=O)[C@@]12C[C@@H]1[C@@H](n1cnc3c(NC)nc(C#Cc4cnccn4)nc31)[C@H](O)[C@@H]2O | – | 1 | 37 | 100 | 25 | inhibition [8]: 12%; pIC50 (Cytochrome P450 2C9): < 5.00; CLH (Liver microsome): 2.99 µL/min; Imax [9]: 30%; pIC50 (Cytochrome P450 2C19): < 5.00; pIC50 (Cytochrome P450 2D6): < 5.00; pIC50 (Cytochrome P450 1A2): < 5.00; permeability [10]: impermeable; pIC50 (Cytochrome P450 3A4): < 5.00
6 | CNC(=O)[C@H]1O[C@@H](n2cnc3c(NCc4cccc(I)c4)ncnc32)[C@H](O)[C@@H]1O [IB-MECA] | 38.7 | 1 | – | 94.1 | – | –
7 | CNC(=O)[C@@]12C[C@@H]1[C@@H](n1cnc3c(NC)nc(C#Cc4cccc(F)c4)nc31)[C@H](O)[C@@H]2O | 12.4 | 1 | 14 | 46.3 | – | –
8 | CNC(=O)[C@@]12C[C@@H]1[C@@H](n1cnc3c(NC)nc(C#Cc4nccs4)nc31)[C@H](O)[C@@H]2O | 12.7 | 1 | 31 | 53.2 | 8 | –
9 | CNC(=O)[C@@]12C[C@@H]1[C@@H](n1cnc3c(NC)nc(C#Cc4ccccc4F)nc31)[C@H](O)[C@@H]2O | 9.8 | 0.5 | 20 | 56 | – | –
10 | CNC(=O)[C@@]12C[C@@H]1[C@@H](n1cnc3c(NC)nc(C#Cc4cccs4)nc31)[C@H](O)[C@@H]2O | – | 1 | 25 | 100 | 20 | inhibition [8]: 3%; Imax [9]: 28%; inhibition [2]: 47%
11 | CNC(=O)[C@@]12C[C@@H]1[C@@H](n1cnc3c(NC)nc(C#Cc4ccccn4)nc31)[C@H](O)[C@@H]2O | 0 | 0.5 | 13 | 31.8 | – | –
12 | CNC(=O)[C@@]12C[C@@H]1[C@@H](n1cnc3c(NC)nc(C#Cc4ccc(Cl)cc4)nc31)[C@H](O)[C@@H]2O | 4.6 | 0.5 | 13 | 40.4 | – | –
13 | CNC(=O)[C@@]12C[C@@H]1[C@@H](n1cnc3c(NC)nc(C#Cc4ccccc4)nc31)[C@H](O)[C@@H]2O | 5 | 0.5 | 18 | 44.1 | – | –
14 | CNC(=O)[C@@]12C[C@@H]1[C@@H](n1cnc3c(NC)nc(C#CC4CC4)nc31)[C@H](O)[C@@H]2O | 19.1 | 1 | 38 | 54.6 | 15 | –
15 | CNC(=O)[C@@]12C[C@@H]1[C@@H](n1cnc3c(NC)nc(C#Cc4cnn(C)c4)nc31)[C@H](O)[C@@H]2O | – | 1 | 35 | 87.3 | 12 | inhibition [8]: 16%; inhibition [2]: 72%; inhibition at 10 µM (hERG (KCNH2)): 28%

Source: ChEMBL document CHEMBL3407461 (J Med Chem, 2014)
